Assay results: paper PMC3277286 (Journal of Medicinal Chemistry, 2012)

Tests used:
human ΔF508-CFTR [1] = biological target: T1, human ΔF508-CFTR (Homo sapiens, UniProt P13569, DEL508-508); test: ΔF508-CFTR corrector activity, fluorescence plate-reader iodide influx assay; type: cell-based; details: summary in text of corrector and potentiator assays in ΔF508-CFTR FRT cells
Method in brief: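 FRT cells stably coexpressing human ΔF508-CFTR and YFP-H148Q/I152L were grown 24 h at 37 °C, then given test compound for 16–20 h at eight concentrations (maximum 25 μM). After a PBS wash, they got 20 μM forskolin plus 50 μM genistein for 20 min. Iodide influx was read as YFP quenching after Cl-to-I replacement (137 mM), fitted exponentially. Runs were in triplicate; EC50/Vmax came from a 4-parameter logistic fit.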

human ΔF508-CFTR [2] = biological target: T1, human ΔF508-CFTR; type: cell-based; details: summary in text of corrector and potentiator assays in ΔF508-CFTR FRT cells
Method in brief: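 FRT cells coexpressing human ΔF508-CFTR and YFP-H148Q/I152L were grown 18–24 h at 37 °C, then rescued 18–24 h at 27 °C. After a PBS wash, they got 20 μM forskolin with test compound (0–50 μM final, eight concentrations) for 10 min. I⁻ influx was recorded over 2 s baseline plus 12 s after iodide addition, rate by exponential regression. Controls were DMSO and genistein. Runs were in triplicate; EC50/Vmax came from a 4-parameter logistic fit.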

SMILES	Activity class from function studies (corrector / dual) (human ΔF508-CFTR [1])	Activity class from function studies (potentiator) (human ΔF508-CFTR [2])
Cc1cc(C)c2cc(C#N)c(NCCNC(=O)c3cnccn3)nc2c1 [CoPo 22, N-(2-((3-Cyano-5,7-dimethylquinolin-2-yl)amino)ethyl)pyrazine-2-carboxamide]	corrector-only activity	–
Cc1cc(C)c2cc(C#N)c(NCCNC(=O)c3ccccc3)nc2c1 [CoPo 19, N-(2-((3-Cyano-5,7-dimethylquinolin-2-yl)amino)ethyl)benzamide]	–	potentiator-only activity
COc1ccccc1C(=O)NCCCNc1nc2cc(C)cc(C)c2cc1C#N [CoPo 31, N-(3-(3-Cyano-5,7-dimethylquinolin-2-ylamino)propyl)-2-methoxybenzamide]	–	potentiator-only activity
Cc1cc(C)c2cc(C#N)c(NCCCNC(=O)c3ccccn3)nc2c1 [CoPo 34, N-(3-(3-Cyano-5,7-dimethylquinolin-2-ylamino)propyl)picolinamide]	–	potentiator-only activity
Cc1cc(C)c2cc(C#N)c(NCCNC(=O)c3ccccn3)nc2c1 [CoPo 16, N-(2-((3-Cyano-5,7-dimethylquinolin-2-yl)amino)ethyl)picolinamide]	–	potentiator-only activity
